Measurements gathered from unrelated publications.
Compare with care: the assays were run in different laboratories.
Target: Dual specificity mitogen-activated protein kinase kinase 1 (MAP2K1, Homo sapiens, UniProt Q02750)

COc1ccc2[nH]c3c4[nH]c5ccc(OC)cc5c4c4c(c3c2c1)C(=O)NC4=O
remaining binding (binding; competition with immobilised ligand; 1 µM): 70%

COc1ccc2oc(-c3ccc4nc(N)oc4c3)c/c(=N\c3ccccc3NC(=O)CCN)c2c1
remaining binding (binding; 1 µM): 102%

Cc1ccc(NC(=O)c2ccnc(C(F)(F)F)c2)cc1-c1cc(OCCO)nc(N2CCOCC2)c1
remaining binding (binding; competition with immobilised ligand; 1 µM): 86%

CO[C@@H]1[C@H](N(C)C(=O)c2ccccc2)C[C@H]2O[C@]1(C)n1c3ccccc3c3c4c(c5c6ccccc6n2c5c31)C(=O)NC4
inhibition (enzyme activity; inhibitor; 1 µM): 30%

N#Cc1ccc(NC(=O)Nc2ccccc2)cc1
remaining binding (cell-free assay; competition with immobilised ligand; 25 µM): 66%

Cc1cc(O)c(-c2ccc([C@@H](C)CN(C)C)cc2)c2c1[nH]c(=O)c1sccc12
inhibition (enzyme activity; inhibitor; 0.1 µM): 8.68%

C=CC(=O)N1CCC[C@@H](n2nc(-c3ccc(Oc4ccccc4)cc3)c3c(N)ncnc32)C1
inhibition (enzyme activity; inhibitor; 1 µM): 84%

CCCCC(=O)Nc1ccc(-c2ccc3ncn(CCC)c(=O)c3c2)cn1
remaining binding (binding; competition with immobilised ligand; 0.5 µM): 52%
